The values below come from ChEMBL document CHEMBL4622873, “Chlorosphaerolactylates A-D: Natural Lactylates of Chlorinated Fatty Acids Isolated from the Cyanobacterium Sphaerospermopsis sp. LEGE 00249” (2020).

Format in all cases: functional
Test [1] concerns Staphylococcus aureus. The test can be described thus: Bactericidal activity against Staphylococcus aureus spa type t1333/S54F9 by CLSI-based broth microdilution method. In short, it runs like this:
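S. aureus clinical isolate S54F9, revived on Mueller-Hinton agar at 37 °C from 25% (v/v) glycerol stocks held at -20 °C, then kept at 4 °C. Broth microdilution susceptibility test in 96-well plates, after which the upper wells were subcultured onto solid MSA agar to read the bactericidal endpoint.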
A general note: Broth dilution looks for growth in wells or tubes with falling amounts of substance.

Test [2] concerns Staphylococcus hominis. Nature of the test: Antibiofilm activity against coagulase-negative Staphylococcus hominis FI31 incubated for 48 hrs by crystal violet staining-based method. In short, it runs like this: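 Strain FI31 is a clinical isolate recovered from an infected prosthesis. Media and solutions were made in ultrapure deionized water and sterilized by autoclaving at 121 °C for 15 min.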

In test [3] the test system is Candida parapsilosis. Nature of the test: Fungicidal activity against Candida parapsilosis SMI416 by CLSI-based broth microdilution method. The conditions noted are these: Lodderomyces parapsilosis. In short, it runs like this: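 C. parapsilosis SMI416, a clinical isolate from a bloodstream infection, revived on Mueller-Hinton agar at 37 °C from 25% (v/v) glycerol stocks held at -20 °C, then maintained at 4 °C. Media and solutions were made in ultrapure water and autoclaved at 121 °C for 15 min.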

≈ marks a conversion by molar mass, not a printed value.

In general, MBC refers to the smallest concentration meeting the test's criterion for killing. Broadly, the MFC is the lowest tested concentration that kills the fungus rather than only halting it. Read a low MFC as more potent killing. Regarding `CC(OC(=O)CCCCCCCCCCCCl)C(=O)O` (configuration not stated), the MBC in test [1] is 2.7 to 6 mM (≈ 828 to 1840 µg/mL). This compound also had an MBIC50 in test [2] of 0.5 to 1.1 mM. In test [3], the MFC is 2.7 to 6 mM (≈ 828 to 1840 µg/mL).

As to `CC(OC(=O)CCCCC(Cl)CCCCCC(Cl)Cl)C(=O)O` (configuration not stated), the minimum bactericidal concentration (MBC) in test [1] lay in the range of 2.7 to 6 mM (≈ 1010 to 2250 µg/mL). The same compound displayed an MBIC50 in test [2] of 0.5 to 1.1 mM. Also, in test [3], the MFC lay in the range of 2.7 to 6 mM (≈ 1010 to 2250 µg/mL).

As to `C[C@H](OC(=O)CCCCC(Cl)CCCCCCCl)C(=O)O` (some centres not stated), in test [1], the minimum bactericidal concentration (MBC) is 2.7 to 6 mM (≈ 921 to 2050 µg/mL). Further, the MBIC50 in test [2] was 0.5 to 1.1 mM. The compound also showed an MFC in test [3] of 2.7 to 6 mM (≈ 921 to 2050 µg/mL).

`CCCCCCC(Cl)CCCCC(=O)OC(C)C(=O)O` (configuration not stated): the MBC in test [1] was 2.7 to 6 mM (≈ 828 to 1840 µg/mL). This compound registered an MBIC50 in test [2] of 0.5 to 1.1 mM. Besides, the minimum fungicidal concentration (MFC) in test [3] lay within 2.7 to 6 mM (≈ 828 to 1840 µg/mL).
